Assay results collected from several papers.

For CN(C)c1ncnc2[nH]cc(-c3cccc(Cl)c3)c12, the concentration was 8700 nM (mass spectrometry; female C57BL/6 mouse, plasma; intraperitoneal, 20 mg/kg, 30 min, single dose).
O=S(=O)(c1cccc(C(F)(F)F)c1)N1CCc2ccc(OCc3c(Cl)cncc3Cl)cc21 has a concentration of 890 nM (mouse, plasma; intraperitoneal, 10 mg/kg, 2 h).
For CC(C)(Nc1nc(-c2ccccn2)nc2ccccc12)c1ccccn1, the concentration was 4740 ng/mL (female BALB/c mouse, plasma; oral, 50 mg/kg, 1 h).
O=S(=O)(c1ccc(-c2ccc3nccc(Nc4ccncn4)c3c2)cc1)N1CCOCC1 gave a concentration of 4460 ng/mL (female BALB/c mouse, plasma; intraperitoneal, 10 mg/kg, 15 min).
For O=S(=O)(c1cccc(C(F)(F)F)c1)N1c2cc(OCc3c(Cl)cncc3Cl)ccc2CC1C(F)(F)F (centres unmarked), the concentration was 160 nM (mouse, plasma; intraperitoneal, 10 mg/kg, 4 h).
For COc1cc(F)c([C@@H]2CNC(=O)[C@H]2NC(=O)Nc2ccccc2)c(F)c1, the concentration was 107 nM (C57BL/6 mouse, plasma; oral, 3 mg/kg, 1 h).
The concentration of CC(C)Oc1cccc(-c2cnc(N3CCC(C(N)=O)CC3)s2)c1 is reported as 416 ng/mL (male Swiss mouse, plasma; oral, 30 mg/kg, 15 min, single dose).
c1ccc(-c2nc(N3CCC(c4ccccn4)C3)c3ccccc3n2)nc1 (centres unmarked) gave a concentration of 63.5 ng/mL (female BALB/c mouse, plasma; oral, 50 mg/kg, 24 h).
With CC(C)Cc1nn(C)c(=O)c2c(SCCCO)n(Cc3cccc4ccccc34)cc12 the concentration was 0 nM (mouse, plasma; intraperitoneal, 20 mg/kg, 7 days, single dose).
With CC(C)(C)c1cc(NC(=O)Nc2ccc(Oc3ccnc4[nH]c(=O)cnc34)cc2F)n(-c2ccccc2)n1 the concentration was ~1000 nM (BALB/c mouse, plasma; oral, 10 mg/kg/day, 24 h).
For Cc1ccc(-c2cccc3cnc(Nc4ccc(C(=O)N5CCOCC5)cc4)nc23)cn1, the concentration was 0 nM (mouse, plasma; intraperitoneal, 10 mg/kg, 2 h).
O=S(=O)(c1cccc(C(F)(F)F)c1)N1CCc2ccc(OCc3c(F)cncc3Cl)cc21 has a concentration of 410 nM (mouse, plasma; intraperitoneal, 10 mg/kg, 2 h).
With COc1ccc2[nH]c3c(C)c4ccnc(C(=O)N[C@H](C)CN(C)C)c4cc3c2c1 the concentration was 40 nM (male C57BL/6 mouse, plasma; intraperitoneal, 10 mg/kg, 2 h, single dose).
The concentration of O=C(O)C1CCN(c2ncc(-c3ccc4c(c3)OCCCO4)s2)CC1 is reported as 4540 ng/mL (male Swiss mouse, plasma; oral, 30 mg/kg, 8 h, single dose).
For O=c1cc(-c2ccccc2)oc2c(O)c(O)ccc12, the concentration was 18 ng/g (male CD-1 mouse, brain; oral, 50 mg/kg, 30 min).
With CC(C)CN(C[C@@H](O)[C@H](Cc1ccccc1)NC(=O)O[C@H]1CO[C@H]2OCC[C@H]21)S(=O)(=O)c1ccc(N)cc1 the concentration was 1.19 ng/g (BALB/c mouse, brain; intravenous, 2.5 mg/kg, 3 h).
For O=c1nc(N2CCN(CC3CCCCC3)CC2)sc2c([N+](=O)[O-])cc(C(F)(F)F)cc12, the concentration was 2830 ng/mL (CD-1 mouse, lung; intravenous, 10 mg/kg, 15 min).
